Measurements pooled from the literature.
Each line is one published result; the experiments were not run side by side.
USP51: Ubiquitin carboxyl-terminal hydrolase 51 (USP51, Homo sapiens, UniProt Q70EK9)
CASP3: Caspase-3 (CASP3, Homo sapiens, UniProt P42574)
AAK1: AP2-associated protein kinase 1 (AAK1, Homo sapiens, UniProt Q2M2I8)
GHSR: Growth hormone secretagogue receptor type 1 (GHSR, Homo sapiens, UniProt Q92847)

COc1cccc2c1cc([N+](=O)[O-])c1c(C(=O)O)cc3c(c12)OCO3
inhibition (USP51; enzyme activity, inhibitor; 5 µM): 36%

CC(=O)N[C@@H](CC(=O)O)C(=O)N[C@@H](CC(N)=O)C(=O)N[C@@H](CC(C)C)C(=O)N[C@H](C=O)CC(=O)O
inhibition (CASP3; enzyme activity, inhibitor; 10 nM): 25%

O=c1cccc2n1C[C@@H]1CNC[C@H]2C1
inhibition (USP51; enzyme activity, inhibitor; 5 µM): 0%

Cn1cc(-c2cc(F)cc(N3CCn4c(cc5c4CCCC5)C3=O)c2CO)cc(Nc2ccc(N3CCN(C4COC4)CC3)cn2)c1=O
inhibition (Calcium/calmodulin-dependent protein kinase type IV (CAMK4, Homo sapiens, UniProt Q16566); enzyme activity, inhibitor; 0.1 µM): 15%

O=C(Nc1cccnn1)N1CCN([C@@H]2CCOc3cc(C(F)(F)F)ccc32)CC1
inhibition (Angiotensin-converting enzyme (ACE, Homo sapiens, UniProt P12821); enzyme activity, inhibitor; 20 µM): -7%

C#Cc1n[nH]c2c(-c3cn([C@@H](C)c4ccccc4)c(=O)[nH]c3=O)cc(F)cc12
inhibition (AAK1; enzyme activity, inhibitor; 0.1 µM): -0.1%

CC1=C2[C@H]3OC(=O)[C@@H](C)[C@@H]3CC[C@@]2(C)C=CC1=O
inhibition (USP51; enzyme activity, inhibitor; 5 µM): 28%

CN(C)C(=O)COC(=O)Cc1ccc(OC(=O)c2ccc(NC(=N)N)cc2)cc1
inhibition (CASP3; enzyme activity, inhibitor; 10 µM): 0%

COC1=CC(=O)O[C@@H](/C=C/c2ccccc2)C1
inhibition (USP51; enzyme activity, inhibitor; 5 µM): 40%

N=C(N)c1ccc2cc(OC(=O)c3ccc(N=C(N)N)cc3)ccc2c1
inhibition (CASP3; enzyme activity, inhibitor; 10 µM): 0%

C[C@H](C(=O)N[C@H]1COc2ccccc2[C@@H]1S(C)(=O)=O)c1ccc(F)cc1
inhibition (GHSR; cell-free assay; 10 µM): -1%

CC(C)N1CCC[C@H]1CNC(=O)c1cn(C2CCCC2)c(=O)c2c1c1ccccc1n2C
inhibition (Sodium- and chloride-dependent GABA transporter 1 (Slc6a1, Rattus norvegicus, UniProt P23978); ligand displacement, radioligand; 10 µM): -2%

Cc1ncc(C)n2nc(/C=C/c3nc(N4CCCC4)cc(N4CCOCC4)n3)nc12
inhibition (Prostaglandin F2-alpha receptor (PTGFR, Homo sapiens, UniProt P43088); ligand displacement; 10 µM): -9%

c1ccc(C(NCCNC(c2ccccc2)c2ccccc2)c2ccccc2)cc1
inhibition (GHSR; cell-free assay; 10 µM): 86%

COC(=O)C[C@](O)(CCC(C)(C)O)C(=O)O[C@@H]1C(OC)=C[C@]23CCCN2CCc2cc4c(cc2[C@H]13)OCO4
inhibition (USP51; enzyme activity, inhibitor; 5 µM): 0%

C#Cc1n[nH]c2c(-c3cn([C@@H](C)c4ccccn4)c(=O)[nH]c3=O)cc(F)cc12
inhibition (AAK1; enzyme activity, inhibitor; 0.1 µM): 4.6%
